# Source: ChEMBL document CHEMBL4364254 (J Med Chem, 2019)
# The source made the active and inactive calls. The calls are words filed in the database; no cut-off is given here.
# How the values were obtained:
# Cytochrome P450 1A2 = Cytochrome P450 1A2 (Homo sapiens, UniProt P05177); test: Induction of CYP1A2 in human HepaRG cells at 10 uM measured after 24 hrs by qRT-PCR analysis relative to omeprazole; format: ADME, cell-based; settings: hepatocytes
# In short: (§1)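 Cryopreserved HepaRG cells were plated on collagen I in Williams' E medium with GlutaMAX. On day 4 they were treated with 10 μM compound in serum-free induction medium for 24 h at 37 °C; the vehicle was 1% DMSO. Positive controls were omeprazole 50 μM (CYP1A2), phenobarbital 1 mM (CYP2B6) and rifampicin 10 μM (CYP3A4). mRNA was read by TaqMan qPCR with GAPDH as reference, using ΔΔCt, and expressed as % of the positive control.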
# Cytochrome P450 3A4 = Cytochrome P450 3A4 (Homo sapiens, UniProt P08684); test: Induction of CYP3A4 in human HepaRG cells at 10 uM measured after 24 hrs by qRT-PCR analysis relative to rifampicin; format: ADME, cell-based; settings: hepatocytes
# In short: as §1, with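 “GlutaMAX.” for “GlutaMAX. On day 4 they were treated with 10 μM compound in serum-free induction medium for 24 h at 37 °C; the vehicle was 1% DMSO.”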
# Mus musculus = test: Anti-hepatosteatosis activity in ethanol-induced C57BL/6 mouse model of hepatic steatosis assessed as reduction in liver weight at 0.3 mg/kg, po administered once daily via gavage for last 2 weeks of study measured post-last dose; format: functional, organism-based
# In short: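 Female C57BL/6J mice (9 weeks old, 19–21 g) were kept on Lieber–DeCarli liquid diet, with ethanol raised from 1 to 5% (v/v) over 15 d and then held for 4 weeks, pair-fed. Dosing was 0.03, 0.1 or 0.3 mg/kg by oral gavage once daily for the last 2 weeks, in 0.5% Na-CMC/1% NMP/0.3% Tween 80. Read-outs were Oil Red O on 10 μm liver sections imaged at 10× and liver weight normalized to brain weight. n = 6–10 per group; t test versus ethanol + vehicle.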
# [1] = biological target: Alpha-2A adrenergic receptor (Homo sapiens, UniProt P08913); test: Displacement of [3H]RX 821002 from recombinant human alpha 2A adrenoceptor after 60 mins by scintillation counting analysis
# [2] = biological target: Beta-1 adrenergic receptor (Homo sapiens, UniProt P08588); test: Displacement of [3H](-)CGP12177 from recombinant human beta1 adrenergic receptor after 60 mins by scintillation counting analysis
# [3] = biological target: Beta-2 adrenergic receptor (Homo sapiens, UniProt P07550); test: Displacement of [3H](-)CGP12177 from recombinant human beta2 adrenergic receptor after 120 mins by scintillation counting analysis
# [4] = biological target: Cholecystokinin receptor type A (Homo sapiens, UniProt P32238); test: Displacement of [125I]CCK-8s from recombinant human CCK1 receptor after 60 mins by scintillation counting analysis
# D(1A) dopamine receptor = D(1A) dopamine receptor (Homo sapiens, UniProt P21728); test: Displacement of [3H]SCH23390 from recombinant human D1 receptor after 60 mins by scintillation counting analysis
# D(2) dopamine receptor = D(2) dopamine receptor (Homo sapiens, UniProt P14416); test: Displacement of [3H]7-OH-DPAT from recombinant human D2s receptor after 60 mins by scintillation counting analysis
# Endothelin-1 receptor = Endothelin-1 receptor (Homo sapiens, UniProt P25101); test: Displacement of [125I]endothelin-1 from recombinant human ETA receptor after 120 mins by scintillation counting analysis
# [5] = biological target: Muscarinic acetylcholine receptor M1 (Homo sapiens, UniProt P11229); test: Displacement of [3H]pirenzepine from recombinant human M1 receptor after 60 mins by scintillation counting analysis
# [6] = biological target: Delta-type opioid receptor (Homo sapiens, UniProt P41143); test: Displacement of [3H]DADLE from recombinant human DOR after 60 mins by scintillation counting analysis
# [7] = biological target: 5-hydroxytryptamine receptor 1A (Homo sapiens, UniProt P08908); test: Displacement of [3H]8-OH-DPAT from recombinant human 5HT1A after 60 mins by scintillation counting analysis
# [8] = biological target: 5-hydroxytryptamine receptor 1B (Homo sapiens, UniProt P28222); test: Displacement of [3H]GR125743 from recombinant human 5HT1B after 60 mins by scintillation counting analysis
# [9] = biological target: 5-hydroxytryptamine receptor 2B (Homo sapiens, UniProt P41595); test: Displacement of [125I](+/-)DOI from recombinant human 5HT2B receptor after 60 mins by scintillation counting analysis
# Vasopressin V1a receptor = Vasopressin V1a receptor (Homo sapiens, UniProt P37288); test: Displacement of [3H]AVP from recombinant human V1A receptor after 60 mins by scintillation counting analysis
# [10] = biological target: Sodium-dependent dopamine transporter (Homo sapiens, UniProt Q01959); test: Displacement of [3H]BTCP from recombinant human dopamine transporter after 120 mins by scintillation counting analysis
# [11] = biological target: GABA-A receptor; anion channel; test: Displacement of [3H]flunitrazepam from rat brain GABAA ion channel after 60 mins by scintillation counting analysis
# [12] = biological target: Voltage-dependent L-type calcium channel subunit alpha-1C (Rattus norvegicus, UniProt P22002); test: Displacement of [3H]nitrendipine from rat brain Cav1.2 dihydropyridine site after 90 mins by scintillation counting analysis
# [13] = Displacement of [125I]alpha-dendrotoxin from rat brain voltage-gated potassium ion channel after 60 mins by scintillation counting analysis
# Androgen receptor = Androgen receptor (Homo sapiens, UniProt P10275); test: Displacement of [3H]methyltrienolone from recombinant human AR after 1440 mins by scintillation counting analysis
# Glucocorticoid receptor = Glucocorticoid receptor (Homo sapiens, UniProt P04150); test: Displacement of [3H]dexamethasone from recombinant human GR after 360 mins by scintillation counting analysis
# [14] = biological target: Tyrosine-protein kinase Lck (Homo sapiens, UniProt P06239); test: Activity at recombinant human LCK using Ulight-Poly GAT[EAY(1:1:1)]n as substrate measured after 10 mins by LANCE assay
# [15] = biological target: Prostaglandin G/H synthase 1 (Homo sapiens, UniProt P23219); test: Activity at human recombinant COX1 using arachidonic acid as substrate measured after 3 mins by ADHP reagent based fluorescence assay
# Acetylcholinesterase = Acetylcholinesterase (Homo sapiens, UniProt P22303); test: Activity at human recombinant ACHE using acetylthiocholine as substrate measured after 30 mins by spectrophotometric assay
# Vasopressin V1a receptor, sequence (P37288 whole entry): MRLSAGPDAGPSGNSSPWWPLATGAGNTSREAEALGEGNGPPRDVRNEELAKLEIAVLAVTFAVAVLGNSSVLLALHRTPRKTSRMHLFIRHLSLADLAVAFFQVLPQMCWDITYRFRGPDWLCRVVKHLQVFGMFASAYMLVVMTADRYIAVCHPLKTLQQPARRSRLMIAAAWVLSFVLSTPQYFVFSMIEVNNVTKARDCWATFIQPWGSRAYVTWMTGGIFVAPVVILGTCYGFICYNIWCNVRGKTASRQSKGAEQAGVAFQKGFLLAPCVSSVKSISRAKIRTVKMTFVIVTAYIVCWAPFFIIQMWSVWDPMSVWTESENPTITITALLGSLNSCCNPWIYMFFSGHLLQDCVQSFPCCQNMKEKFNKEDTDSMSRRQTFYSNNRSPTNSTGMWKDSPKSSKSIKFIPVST
# D(1A) dopamine receptor, sequence (P21728 whole entry): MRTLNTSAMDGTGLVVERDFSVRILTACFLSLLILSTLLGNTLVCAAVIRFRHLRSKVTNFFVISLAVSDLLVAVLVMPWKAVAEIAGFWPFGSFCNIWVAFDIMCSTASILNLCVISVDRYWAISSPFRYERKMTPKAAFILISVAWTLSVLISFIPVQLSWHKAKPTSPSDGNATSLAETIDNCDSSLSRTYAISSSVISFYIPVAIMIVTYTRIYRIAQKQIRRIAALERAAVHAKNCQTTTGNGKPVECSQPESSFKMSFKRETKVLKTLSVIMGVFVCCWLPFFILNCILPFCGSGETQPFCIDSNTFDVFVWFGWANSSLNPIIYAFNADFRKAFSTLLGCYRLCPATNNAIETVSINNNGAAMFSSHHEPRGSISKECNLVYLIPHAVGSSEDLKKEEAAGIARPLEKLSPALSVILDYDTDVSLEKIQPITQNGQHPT
# Beta-1 adrenergic receptor, sequence (P08588 whole entry): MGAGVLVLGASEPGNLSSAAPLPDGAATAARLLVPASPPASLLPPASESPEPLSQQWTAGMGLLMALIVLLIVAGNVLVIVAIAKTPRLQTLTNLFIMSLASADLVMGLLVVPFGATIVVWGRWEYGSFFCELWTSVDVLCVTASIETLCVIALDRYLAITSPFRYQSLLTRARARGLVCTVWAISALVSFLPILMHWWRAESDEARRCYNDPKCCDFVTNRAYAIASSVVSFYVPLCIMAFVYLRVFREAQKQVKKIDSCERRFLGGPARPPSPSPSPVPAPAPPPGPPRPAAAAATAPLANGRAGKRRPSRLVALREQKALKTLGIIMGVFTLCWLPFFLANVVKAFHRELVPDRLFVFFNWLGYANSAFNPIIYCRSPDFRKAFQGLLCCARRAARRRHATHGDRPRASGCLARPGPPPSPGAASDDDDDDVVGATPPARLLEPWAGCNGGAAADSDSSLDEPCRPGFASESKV
# 5-hydroxytryptamine receptor 1A, sequence (P08908 whole entry): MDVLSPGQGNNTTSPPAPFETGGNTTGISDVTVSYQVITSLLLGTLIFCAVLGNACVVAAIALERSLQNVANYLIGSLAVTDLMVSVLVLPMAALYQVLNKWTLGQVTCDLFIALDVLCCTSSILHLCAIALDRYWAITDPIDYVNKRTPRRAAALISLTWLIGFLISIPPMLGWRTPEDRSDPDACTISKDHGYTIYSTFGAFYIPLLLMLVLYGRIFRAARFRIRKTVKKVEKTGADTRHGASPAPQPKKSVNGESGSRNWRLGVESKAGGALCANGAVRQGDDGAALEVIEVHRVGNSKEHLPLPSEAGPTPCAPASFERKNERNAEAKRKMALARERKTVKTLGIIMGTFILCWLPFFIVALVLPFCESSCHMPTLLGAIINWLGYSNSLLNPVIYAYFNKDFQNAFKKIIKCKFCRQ
# Beta-2 adrenergic receptor, sequence (P07550 whole entry): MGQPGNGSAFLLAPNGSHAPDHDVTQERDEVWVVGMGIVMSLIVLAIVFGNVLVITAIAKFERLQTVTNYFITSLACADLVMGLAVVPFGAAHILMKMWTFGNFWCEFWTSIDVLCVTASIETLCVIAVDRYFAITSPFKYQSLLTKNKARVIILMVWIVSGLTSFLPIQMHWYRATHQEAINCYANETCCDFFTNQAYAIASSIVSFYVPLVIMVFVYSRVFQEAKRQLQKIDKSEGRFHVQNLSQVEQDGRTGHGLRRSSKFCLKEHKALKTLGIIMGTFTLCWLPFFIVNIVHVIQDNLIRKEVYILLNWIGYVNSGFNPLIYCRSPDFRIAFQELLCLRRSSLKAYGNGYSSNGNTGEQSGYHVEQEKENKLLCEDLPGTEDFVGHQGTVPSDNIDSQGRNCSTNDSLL
# Glucocorticoid receptor, sequence (P04150 whole entry): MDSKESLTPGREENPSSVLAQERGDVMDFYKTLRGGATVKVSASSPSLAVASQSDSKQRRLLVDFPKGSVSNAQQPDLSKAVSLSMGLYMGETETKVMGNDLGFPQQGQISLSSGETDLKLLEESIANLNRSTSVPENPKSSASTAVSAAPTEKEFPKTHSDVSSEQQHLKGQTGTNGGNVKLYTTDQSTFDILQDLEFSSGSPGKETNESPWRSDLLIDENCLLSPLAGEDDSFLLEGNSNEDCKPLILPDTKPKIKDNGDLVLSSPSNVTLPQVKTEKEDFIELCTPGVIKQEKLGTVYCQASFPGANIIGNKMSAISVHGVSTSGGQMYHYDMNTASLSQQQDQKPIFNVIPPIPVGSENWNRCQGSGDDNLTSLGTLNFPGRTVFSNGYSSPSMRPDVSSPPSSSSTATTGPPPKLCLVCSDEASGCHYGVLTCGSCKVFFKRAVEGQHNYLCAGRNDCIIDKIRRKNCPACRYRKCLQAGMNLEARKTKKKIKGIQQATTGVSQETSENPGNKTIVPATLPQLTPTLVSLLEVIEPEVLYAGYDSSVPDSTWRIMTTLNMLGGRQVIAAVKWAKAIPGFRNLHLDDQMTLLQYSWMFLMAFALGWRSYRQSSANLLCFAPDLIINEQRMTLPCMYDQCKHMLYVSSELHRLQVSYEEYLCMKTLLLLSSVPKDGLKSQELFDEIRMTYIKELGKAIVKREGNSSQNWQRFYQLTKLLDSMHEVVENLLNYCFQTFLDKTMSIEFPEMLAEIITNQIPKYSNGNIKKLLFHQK
# 5-hydroxytryptamine receptor 2B, sequence (P41595 whole entry): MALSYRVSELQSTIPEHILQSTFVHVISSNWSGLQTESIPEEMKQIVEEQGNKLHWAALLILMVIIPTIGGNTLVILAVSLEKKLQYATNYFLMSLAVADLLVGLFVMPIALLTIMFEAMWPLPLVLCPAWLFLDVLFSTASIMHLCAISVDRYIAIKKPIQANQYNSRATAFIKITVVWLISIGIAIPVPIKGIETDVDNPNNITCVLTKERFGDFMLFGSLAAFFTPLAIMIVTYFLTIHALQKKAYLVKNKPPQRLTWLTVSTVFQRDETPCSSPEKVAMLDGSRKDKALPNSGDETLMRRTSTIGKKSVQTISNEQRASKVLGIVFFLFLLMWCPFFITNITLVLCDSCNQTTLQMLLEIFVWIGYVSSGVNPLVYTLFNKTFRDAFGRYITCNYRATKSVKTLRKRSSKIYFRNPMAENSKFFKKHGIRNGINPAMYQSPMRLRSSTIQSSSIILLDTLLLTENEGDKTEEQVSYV
# Muscarinic acetylcholine receptor M1, sequence (P11229 whole entry): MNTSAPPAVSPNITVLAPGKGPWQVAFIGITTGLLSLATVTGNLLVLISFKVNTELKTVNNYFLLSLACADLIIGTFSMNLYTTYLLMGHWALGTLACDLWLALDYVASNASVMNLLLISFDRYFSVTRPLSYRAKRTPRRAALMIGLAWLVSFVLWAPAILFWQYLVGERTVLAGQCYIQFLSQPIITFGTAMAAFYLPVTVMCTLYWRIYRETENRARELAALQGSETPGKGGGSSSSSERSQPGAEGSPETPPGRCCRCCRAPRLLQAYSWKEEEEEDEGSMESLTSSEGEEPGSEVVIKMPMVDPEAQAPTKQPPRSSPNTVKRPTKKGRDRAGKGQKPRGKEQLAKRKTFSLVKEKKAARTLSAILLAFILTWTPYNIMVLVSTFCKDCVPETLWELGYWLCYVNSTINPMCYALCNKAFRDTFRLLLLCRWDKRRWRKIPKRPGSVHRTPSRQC
# Delta-type opioid receptor, sequence (P41143 whole entry): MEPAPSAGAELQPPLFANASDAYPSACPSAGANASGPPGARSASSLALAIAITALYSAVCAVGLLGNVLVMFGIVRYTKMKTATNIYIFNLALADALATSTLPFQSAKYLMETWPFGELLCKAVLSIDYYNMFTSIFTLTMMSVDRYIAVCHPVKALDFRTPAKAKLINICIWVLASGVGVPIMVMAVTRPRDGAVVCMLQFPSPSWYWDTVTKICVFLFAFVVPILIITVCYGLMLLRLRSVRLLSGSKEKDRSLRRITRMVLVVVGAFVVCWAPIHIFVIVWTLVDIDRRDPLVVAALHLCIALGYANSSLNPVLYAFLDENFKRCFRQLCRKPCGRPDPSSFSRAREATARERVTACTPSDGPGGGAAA
# Alpha-2A adrenergic receptor, sequence (P08913 whole entry): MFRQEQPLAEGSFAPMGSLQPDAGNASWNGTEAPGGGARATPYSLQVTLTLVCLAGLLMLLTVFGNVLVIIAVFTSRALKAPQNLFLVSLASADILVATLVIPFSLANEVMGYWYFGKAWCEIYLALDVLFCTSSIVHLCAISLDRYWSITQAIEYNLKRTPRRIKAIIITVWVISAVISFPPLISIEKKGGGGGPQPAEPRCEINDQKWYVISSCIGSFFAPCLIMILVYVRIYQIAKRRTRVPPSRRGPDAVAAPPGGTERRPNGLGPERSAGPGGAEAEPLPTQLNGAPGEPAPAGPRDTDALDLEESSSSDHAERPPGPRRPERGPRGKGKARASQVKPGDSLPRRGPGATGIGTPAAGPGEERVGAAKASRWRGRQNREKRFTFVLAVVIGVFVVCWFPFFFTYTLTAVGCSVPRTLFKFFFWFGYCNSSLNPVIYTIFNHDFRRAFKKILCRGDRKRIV
smiles,measurement,setting,value
O=C(Nc1ccc(OC(F)F)nc1)NC1CCN(c2ncnc3c2nc(-c2ccccc2Cl)n3-c2ccc(Cl)cc2)CC1,Activity,Cytochrome P450 1A2,< 1%
same,Activity,Cytochrome P450 3A4,< 10%
same,Activity,Mus musculus,Active
same,EC50,[1],> 10 µM
same,IC50,[1],> 10 µM
same,EC50,[2],> 10 µM
same,IC50,[2],> 10 µM
same,EC50,[3],> 10 µM
same,IC50,[3],> 10 µM
same,EC50,[4],> 10 µM
same,IC50,[4],> 10 µM
same,EC50,D(1A) dopamine receptor,> 10 µM
same,IC50,D(1A) dopamine receptor,> 10 µM
same,EC50,D(2) dopamine receptor,> 10 µM
same,IC50,D(2) dopamine receptor,> 10 µM
same,EC50,Endothelin-1 receptor,> 10 µM
same,IC50,Endothelin-1 receptor,> 10 µM
same,EC50,[5],> 10 µM
same,IC50,[5],> 10 µM
same,EC50,[6],> 10 µM
same,IC50,[6],> 10 µM
same,EC50,[7],> 10 µM
same,IC50,[7],> 10 µM
same,EC50,[8],> 10 µM
same,IC50,[8],> 10 µM
same,EC50,[9],> 10 µM
same,IC50,[9],> 10 µM
same,EC50,Vasopressin V1a receptor,> 10 µM
same,IC50,Vasopressin V1a receptor,> 10 µM
same,EC50,[10],> 10 µM
same,IC50,[10],> 10 µM
same,EC50,[11],> 10 µM
same,IC50,[11],> 10 µM
same,EC50,[12],> 10 µM
same,IC50,[12],> 10 µM
same,EC50,[13],> 10 µM
same,IC50,[13],> 10 µM
same,EC50,Androgen receptor,> 10 µM
same,IC50,Androgen receptor,> 10 µM
same,EC50,Glucocorticoid receptor,> 10 µM
same,IC50,Glucocorticoid receptor,> 10 µM
same,EC50,[14],> 10 µM
same,IC50,[14],> 10 µM
same,EC50,[15],> 10 µM
same,IC50,[15],> 10 µM
same,EC50,Acetylcholinesterase,> 10 µM
same,IC50,Acetylcholinesterase,> 10 µM
